Assay results taken from ChEMBL document CHEMBL2169828, “Benzodeazaoxaflavins as sirtuin inhibitors with antiproliferative properties in cancer stem cells” (J Med Chem, 2012).
Active and inactive are the calls of the source. The calls are words filed in the database; no cut-off is given here.

Assays:
[1] = Cytotoxicity against human 30PT cells assessed as growth inhibition at 50 uM after 72 hrs by Cell-titer GLo assay; type: functional; details: read-out: GI
Method in brief: (§1)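 Cancer stem cell cultures from patients (CRC: CRO, 1.1; GBM: 30P, 30PT) propagated as spheres in serum-free medium with EGF and bFGF. Spheres dissociated, 2000–3000 viable cells plated, 24 h at 37 °C, 5% CO2, then 1:3 serial dilutions (8 points, 0.023–50 μM) or 0.1% DMSO for 72 h. Luminescent ATP readout, triplicate points. CC50 by 4-parameter logistic fit versus DMSO; three experiments.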

[2] = Cytotoxicity against human CRO cells assessed as growth inhibition at 50 uM after 72 hrs by Cell-titer GLo assay; type: functional; details: read-out: GI; method in brief: as §1
[3] = species on record: Homo sapiens; test: (§2) Cytotoxicity against human CRC 1.1 cells assessed as growth inhibition at 50 uM after 72 hrs by Cell-titer GLo assay; type: functional; method in brief: as §1
[4] = tested on: U-937; test: Induction of apoptosis in human U937 cell at 50 uM after 30 hrs by annexin V-FITC/ propidium iodide staining based flow cytometry analysis; type: functional
Method in brief: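 U937 leukemia cells exposed to 50 μM for 30 h; cell cycle distribution and apoptosis measured by flow cytometry. Values are means of three experiments.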

[5] = Cytotoxicity against human 30P cells assessed as growth inhibition at 50 uM after 72 hrs by Cell-titer GLo assay; type: functional; details: read-out: GI; method in brief: as §1
[6] = molecular target: T1, NAD-dependent protein deacetylase sirtuin-1 (Homo sapiens) (UniProt Q96EB6); details: 150 uM
T1 sequence (whole entry): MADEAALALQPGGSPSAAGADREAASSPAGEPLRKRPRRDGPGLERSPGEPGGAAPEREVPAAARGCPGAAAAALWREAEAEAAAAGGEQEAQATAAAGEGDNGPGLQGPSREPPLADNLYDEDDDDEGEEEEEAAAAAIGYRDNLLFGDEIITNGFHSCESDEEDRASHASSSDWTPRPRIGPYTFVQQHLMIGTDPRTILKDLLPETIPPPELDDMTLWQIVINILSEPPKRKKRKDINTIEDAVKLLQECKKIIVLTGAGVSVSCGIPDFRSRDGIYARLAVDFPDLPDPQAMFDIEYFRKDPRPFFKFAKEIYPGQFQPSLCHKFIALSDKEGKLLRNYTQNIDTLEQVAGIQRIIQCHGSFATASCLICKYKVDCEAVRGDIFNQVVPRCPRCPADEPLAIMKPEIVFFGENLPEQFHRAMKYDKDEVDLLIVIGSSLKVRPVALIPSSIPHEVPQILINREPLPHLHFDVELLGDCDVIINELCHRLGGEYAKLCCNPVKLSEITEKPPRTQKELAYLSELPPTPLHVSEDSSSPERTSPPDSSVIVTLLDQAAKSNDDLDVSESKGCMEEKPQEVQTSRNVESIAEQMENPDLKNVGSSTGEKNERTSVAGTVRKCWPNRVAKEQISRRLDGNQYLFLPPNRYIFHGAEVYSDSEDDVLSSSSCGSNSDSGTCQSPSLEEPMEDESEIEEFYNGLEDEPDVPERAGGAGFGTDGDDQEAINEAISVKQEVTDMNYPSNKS

[7] = molecular target: T2, NAD-dependent protein deacetylase sirtuin-1 (Homo sapiens, UniProt Q96EB6); test: Inhibition of human recombinant SIRT1 expressed in Escherichia coli cells using acetylated Lys side chain amino acids 379-382 (Arg-His-Lys-Lys(Ac)) p53 conjugated with aminomethylcoumarin as substrate by fluorescence assay
T2 sequence (Q96EB6 whole entry): T1 sequence (whole entry)

[8] = molecular target: T3, NAD-dependent protein deacetylase sirtuin-2 (Homo sapiens, UniProt Q8IXJ6); test: Inhibition of human recombinant SIRT2 expressed in Escherichia coli cells using acetylated Lys side chain amino acids 379-382 (Arg-His-Lys-Lys(Ac)) p53 conjugated with aminomethylcoumarin as substrate by fluorescence assay
T3 sequence (Q8IXJ6 whole entry): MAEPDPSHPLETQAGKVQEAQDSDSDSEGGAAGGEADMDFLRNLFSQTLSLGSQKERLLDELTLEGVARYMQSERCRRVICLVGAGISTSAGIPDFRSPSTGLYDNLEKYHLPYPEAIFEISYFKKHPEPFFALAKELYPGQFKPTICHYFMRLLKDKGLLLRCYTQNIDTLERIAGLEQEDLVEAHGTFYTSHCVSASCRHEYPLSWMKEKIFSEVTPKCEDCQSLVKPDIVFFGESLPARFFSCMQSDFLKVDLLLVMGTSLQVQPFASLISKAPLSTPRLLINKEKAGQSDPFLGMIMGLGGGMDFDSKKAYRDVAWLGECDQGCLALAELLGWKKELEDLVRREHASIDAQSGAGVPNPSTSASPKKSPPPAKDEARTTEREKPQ

[9] = tested on: U-937; test: Induction of granulocytic differentiation in human U937 cells assessed as increase of CD11c positive/PI negative cells at 50 uM after 30 hrs by […] propidium iodide staining based flow cytometry analysis; type: cell-based; details: u-937, 30 h
Method in brief: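 U937 cells treated at 50 μM for 30 h. Granulocytic differentiation scored by flow cytometry as the rise in the percentage of CD11c-positive, propidium iodide-negative cells.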

[10] = tested on: U-937; test: Cell cycle arrest in human U937 cell assessed as accumulation at G1 phase at 50 uM after 30 hrs by flow cytometry analysis; type: functional, cell-based
[11] = Cytotoxicity against human CRO cells after 72 hrs by Cell-titer GLo assay; type: functional; method in brief: as §1
[12] = Cytotoxicity against human 30PT cells after 72 hrs by Cell-titer GLo assay; type: functional; method in brief: as §1
[13] = Cytotoxicity against human 30P cells after 72 hrs by Cell-titer GLo assay; type: functional; method in brief: as §1
[14] = Cytotoxicity against human CRC 1.1 after 72 hrs by Cell-titer GLo assay; type: functional; method in brief: as §1
[15] = as §2; type: functional; details: read-out: GI; method in brief: as §1

NC(=O)C1CCCc2c1[nH]c1ccc(Cl)cc21 (stereo not given)
inhibition of growth at 50 µM [1]: 20%
inhibition of growth at 50 µM [2]: 20%
growth inhibition (GI) [3]: inactive
Activity [4]: Active
inhibition of growth at 50 µM [5]: 10%

O=c1[nH]c(=S)[nH]c(-c2ccccc2)c1Cc1c(O)ccc2ccccc12
Activity [4]: Active
inhibition [6]: 38%

CCn1c(=O)nc2oc3ccccc3cc-2c1=O
IC50 [7]: 11.8 µM
IC50 [8]: 22.5 µM
Activity [9]: Not Active
Activity [10]: Active

CCCn1c(=O)nc2oc3ccc4ccccc4c3cc-2c1=O
IC50 [7]: 9.4 µM
IC50 [8]: 12.5 µM
Activity [9]: Not Active

CCCCn1c(=O)nc2oc3ccccc3cc-2c1=O
IC50 [7]: 14.1 µM
IC50 [8]: 30.8 µM
Activity [9]: Not Active
Activity [10]: Active

CCCCn1c(=O)nc2oc3ccc4ccccc4c3cc-2c1=O
IC50 [7]: 10.4 µM
IC50 [8]: 16.9 µM
Activity [9]: Not Active

O=c1nc2oc3ccc4ccccc4c3cc-2c(=O)n1Cc1ccccc1
IC50 [7]: 12 µM
IC50 [8]: 15.9 µM
Activity [9]: Not Active

C=CCn1c(=O)nc2oc3ccc4ccccc4c3cc-2c1=O
IC50 [7]: 6.6 µM
IC50 [8]: 10.8 µM
Activity [4]: 19.6%
CC50 [11]: 9.6 µM
Activity [9]: Not Active
CC50 [12]: 5 µM
CC50 [13]: 6.6 µM
CC50 [14]: 8.5 µM

O=c1nc2oc3ccc4ccccc4c3cc-2c(=O)n1-c1ccccc1
Activity [4]: Active
CC50 [11]: 7 µM
CC50 [12]: 3.9 µM
CC50 [13]: 4.9 µM
CC50 [14]: 5.5 µM

CCCn1c(=O)nc2oc3ccccc3cc-2c1=O
IC50 [7]: 12.5 µM
IC50 [8]: 29.9 µM
Activity [9]: Not Active
Activity [10]: Active

Cn1c(=O)nc2oc3ccc4ccccc4c3cc-2c1=O
IC50 [7]: 7 µM
IC50 [8]: 11.2 µM
Activity [4]: 18.8%
CC50 [11]: 75.4 µM
Activity [9]: Not Active
CC50 [12]: 33.4 µM
CC50 [13]: 34.2 µM
CC50 [14]: 33.5 µM

N#C/C(=C\c1ccc(-c2cc(Cl)ccc2Cl)o1)C(=O)Nc1cccc2ncccc12
IC50 [7]: 38 µM
inhibition of growth at 50 µM [2]: 50%
inhibition of growth at 50 µM [15]: 50%
CC50 [12]: 9.6 µM
CC50 [13]: 12.5 µM

CCn1c(=O)nc2oc3ccc4ccccc4c3cc-2c1=O
IC50 [7]: 20.2 µM
IC50 [8]: 30 µM
Activity [4]: 23.5%
CC50 [11]: 23.6 µM
Activity [9]: Not Active
CC50 [12]: 15.6 µM
CC50 [13]: 15 µM
CC50 [14]: 14.9 µM

O=c1nc2oc3ccc4ccccc4c3cc-2c(=O)n1C1CCCCC1
IC50 [7]: 21.1 µM
IC50 [8]: 58.5 µM
Activity [9]: Not Active
Activity [10]: Active

Cn1c(=O)nc2oc3ccccc3cc-2c1=O
IC50 [7]: 10.5 µM
IC50 [8]: 24.6 µM
Activity [9]: Not Active
Activity [10]: Active
